Source: PMC3983135 (Bioconjugate Chemistry, 2014)
Several values for one entry are separate records, joined by “and”; a condition that tells them apart may be missing. Equal values may be shown once.

Experiment: CRRL conjugation kinetics of BQ with methoxyamine by UV–vis spectroscopy
Format: physicochemical
Settings: PBS, room temperature
How it was run: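 BQ (200 μM) was reacted with excess methoxyamine (100 mM and other concentrations) in Dulbecco's PBS at room temperature. Readings were taken in quartz cells, starting immediately after mixing. Repeated UV-vis spectra tracked BQ at 248 nm and QO at 320 nm. Both traces were fitted to pseudo-first-order exponentials to give k′, and the slope of k′ versus [methoxyamine] gave the second-order rate constant.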

O=C1C=CC(=O)C=C1 [BQ, benzoquinone]
pseudo-first-order k′ of conversion of BQ to QO (BQ 200 μM, methoxyamine 100 mM, UV–vis (248 and 320 nm)): 4.2 × 10^–3 s^–1 | second-order rate constant k for CRRL conjugation (BQ with CH3ONH2 to QO) (from plot of k′ versus [methoxyamine], UV–vis): 3.4 × 10^–2 (±6.5 × 10^–4) M^–1s^–1 and 3.41 × 10^–2 (±6.5 × 10^–4) M^–1s^–1
